Laboratory results reported in paper PMC4834983 (Journal of medicinal chemistry, 2015).
pIC50: −log10 of the molar value. “Also recorded” adds a separate entry of the source.

Assays:
SF295 cells = assay: CyQuant cell proliferation assay; format: cell-based; conditions: Homo sapiens, SF-295, 72 h, read-out: IC50 cell proliferation SF295
Outline: (§1)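 CyQuant DNA-dye proliferation assay on cultured cells after 72 h exposure to test compound. Viability expressed relative to DMSO-treated control cells.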

MCF-7 cells = assay: CyQuant cell proliferation assay; format: cell-based; conditions: Homo sapiens, MCF7, 72 h, read-out: IC50 cell proliferation MCF-7
Outline: as §1

MDA-MB-231 cells = assay: CyQuant cell proliferation assay; format: cell-based, human; conditions: Homo sapiens, MDA-MB-231, 72 h, read-out: IC50 cell proliferation MDA-MB-231
Outline: as §1

pYStat3 = assay: Immunoblotting of pStat3 in treated U251MG cells; format: cell-based, human; conditions: for effect on pStat3 in treated tumor cells: 5 μM, glioma cells, immunoblotting
Outline: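 Whole-cell lysates from U251MG cells given test compound at 5 μM for 0–24 h, or at 0–5 μM for 2 h. Immunoblotted for pY705Stat3 and total Stat3, with GAPDH as loading reference.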

Stat1:Stat1 = biological target: T1, Stat1:Stat1 (Mus musculus, UniProt P42225); assay: Cell-free EMSA, EGF-stimulated NIH3T3/hEGFR nuclear extracts; format: biochemical; conditions: 5 μM, 30 min pre-incubation
T1 sequence (P42225 2-749 limits assumed): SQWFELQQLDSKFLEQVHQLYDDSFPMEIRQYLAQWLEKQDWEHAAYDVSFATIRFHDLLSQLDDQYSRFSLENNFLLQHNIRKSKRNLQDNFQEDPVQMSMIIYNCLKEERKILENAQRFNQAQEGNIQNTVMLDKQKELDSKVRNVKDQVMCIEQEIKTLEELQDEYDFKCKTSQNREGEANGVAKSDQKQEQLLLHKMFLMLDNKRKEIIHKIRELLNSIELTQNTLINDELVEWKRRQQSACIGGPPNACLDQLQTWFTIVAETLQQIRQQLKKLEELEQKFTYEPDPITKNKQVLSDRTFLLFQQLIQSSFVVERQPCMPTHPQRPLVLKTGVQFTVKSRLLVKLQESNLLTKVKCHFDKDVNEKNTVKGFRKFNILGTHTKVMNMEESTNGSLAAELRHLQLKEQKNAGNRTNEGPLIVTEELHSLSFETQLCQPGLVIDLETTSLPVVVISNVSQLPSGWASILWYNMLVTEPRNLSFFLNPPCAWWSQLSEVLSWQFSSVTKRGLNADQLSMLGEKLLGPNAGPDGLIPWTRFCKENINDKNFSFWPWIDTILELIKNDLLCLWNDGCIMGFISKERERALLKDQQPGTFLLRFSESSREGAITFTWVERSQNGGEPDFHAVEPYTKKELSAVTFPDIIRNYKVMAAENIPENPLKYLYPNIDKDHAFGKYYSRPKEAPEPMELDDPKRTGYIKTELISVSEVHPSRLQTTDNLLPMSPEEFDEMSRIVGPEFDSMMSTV
Outline: (§2)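 Nuclear extracts from EGF-stimulated NIH3T3/hEGFR fibroblasts, containing active Stat1, Stat3 and Stat5, preincubated with 5 μM test compound for 30 min at room temperature. Then incubated 30 min with 32P-labelled probe before EMSA: hSIE (Stat1/Stat3 binding) or MGFe (bovine β-casein element; Stat1/Stat5 binding). STAT:DNA bands quantified as percent of control.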

U373MG cells = assay: CyQuant cell proliferation assay; format: cell-based; conditions: Homo sapiens, U373 MG, 72 h, read-out: IC50 cell proliferation U373MG
Outline: as §1

Stat5:Stat5 = assay: Cell-free EMSA, EGF-stimulated NIH3T3/hEGFR nuclear extracts, MGFe probe; format: biochemical, mouse; conditions: 5 μM, 30 min pre-incubation
Outline: as §2

Stat3:Stat3 = Stat3:Stat3 (Mus musculus, UniProt P42227); assay: Cell-free EMSA, nuclear extracts pre-incubated with compound, hSIE probe; format: biochemical; conditions: 5 μM, 30 min pre-incubation, NIH3T3/v-Src nuclear extracts
Sequence of Stat3:Stat3 (P42227 2-770 limits assumed): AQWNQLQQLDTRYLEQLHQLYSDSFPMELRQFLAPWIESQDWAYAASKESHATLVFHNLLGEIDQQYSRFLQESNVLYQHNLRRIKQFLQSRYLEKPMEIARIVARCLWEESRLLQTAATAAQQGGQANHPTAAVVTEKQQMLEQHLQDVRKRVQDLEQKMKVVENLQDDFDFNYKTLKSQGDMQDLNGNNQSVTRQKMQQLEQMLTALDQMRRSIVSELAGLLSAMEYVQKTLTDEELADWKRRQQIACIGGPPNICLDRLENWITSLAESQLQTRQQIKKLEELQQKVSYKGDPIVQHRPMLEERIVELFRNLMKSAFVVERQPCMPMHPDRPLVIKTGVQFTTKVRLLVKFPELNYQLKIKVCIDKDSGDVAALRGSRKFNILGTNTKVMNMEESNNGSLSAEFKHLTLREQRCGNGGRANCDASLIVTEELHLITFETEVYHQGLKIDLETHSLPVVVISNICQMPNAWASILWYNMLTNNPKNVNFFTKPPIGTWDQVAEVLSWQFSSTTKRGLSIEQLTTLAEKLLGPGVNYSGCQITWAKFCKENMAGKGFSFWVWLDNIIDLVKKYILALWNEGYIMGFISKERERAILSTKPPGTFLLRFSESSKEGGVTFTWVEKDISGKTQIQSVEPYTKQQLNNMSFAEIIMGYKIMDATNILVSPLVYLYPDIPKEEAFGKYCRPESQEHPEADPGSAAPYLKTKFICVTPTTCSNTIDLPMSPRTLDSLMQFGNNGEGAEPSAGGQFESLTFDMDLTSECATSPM

Stat3 = Stat3 DNA-binding activity/EMSA of nuclear extracts from treated glioma cells; format: cell-based, human; conditions: for effect on Stat3 DNA-binding activity in treated tumor cells: 5 μM, glioma cells, EMSA
[1] = Cysteamine 1H NMR test for Michael acceptor reactivity; format: physicochemical; conditions: DMSO-d6, 1H NMR
pS-Akt = assay: Immunoblotting, U251MG glioma cells; format: cell-based, human; conditions: 5 μM
Outline: (§3)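 U251MG cells given 5 μM test compound for 0–24 h. Whole-cell lysates of equal total protein immunoblotted for pErk1/2, Erk1/2, pS-Akt, Akt, pJAK2, JAK2, SOCS3 and PTP1B, with β-actin or GAPDH as loading reference.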

[2] = test system: protein tyrosine phosphatase (PTP)1B; assay: Immunoblotting, U251MG glioma cells; format: cell-based, human; conditions: 5 μM
Outline: as §3

pStat3 = assay: Immunoblotting of pStat3 in patient-derived xenograft cells; format: cell-based, human; conditions: 5 μM, 3 h
Outline: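 Glioma patient-derived xenograft G22 cells (DMEM, 5–10% heat-inactivated FBS) given 5 μM test compound for 0–24 h. Whole-cell lysates immunoblotted for pStat3 and Stat3, with GAPDH as loading reference.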

G22 cells [3] = assay: Growth of glioma patient-derived xenograft cells in vitro; format: cell-based; conditions: Homo sapiens, read-out: inhibitory activity against growth of G22 cells
pStat1 = assay: Immunoblotting, EGF-stimulated NIH3T3/hEGFR fibroblasts; format: cell-based, mouse; conditions: 5 μM pre-treatment
Outline: (§4)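 NIH3T3/hEGFR fibroblasts pretreated with or without 5 μM test compound for 3 h, then stimulated with 1 μg/ml EGF for 12 min. Whole-cell lysates, equal total protein, immunoblotted for pStat1/Stat1, pStat5/Stat5 and pErk1/2/Erk1/2.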

G10 cells = assay: Growth of glioma patient-derived xenograft cells in vitro; format: cell-based; conditions: Homo sapiens, read-out: inhibitory activity against growth of G10 cells
G22 cells [4] = assay: 3D spheroid assay; format: cell-based, human; conditions: 5 μM, treated once
NIH3T3 cells = assay: Colony survival assay; format: cell-based, mouse; conditions: 5 μM or less
Outline: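 Cells seeded as single cells at 250 per well and treated once the next day with test compound (0–5 μM) for 72 h. Grown until large colonies were visible: 1 week for NIH3T3, 2 weeks for U251MG. Colonies stained with crystal violet for 4 h and counted.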

pErk1/2MAPK [5] = assay: Immunoblotting, U251MG glioma cells; format: cell-based, human; conditions: 5 μM
Outline: as §3

pStat5 = assay: Immunoblotting, EGF-stimulated NIH3T3/hEGFR fibroblasts; format: cell-based, mouse; conditions: 5 μM pre-treatment
Outline: as §4

pErk1/2MAPK [6] = assay: as above; format: cell-based, mouse; conditions: 5 μM pre-treatment
Outline: as §4

U251MG cells [7] = assay: Scratch assay for migration; format: cell-based, human; conditions: 5 μM, 19-h treatment
Outline: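 Sub-confluent U251MG monolayers wounded with pipette tips and treated once with test compound (0–5 μM) or DMSO vehicle. Cells allowed to migrate into the denuded area over 19 h, then imaged by microscopy at 10×.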

G12 cells = assay: Growth of glioma patient-derived xenograft cells in vitro; format: cell-based; conditions: Homo sapiens, read-out: inhibitory activity against G12 cell growth
[8] = test system: suppressors of cytokine signaling (SOCS)3; assay: Immunoblotting, U251MG glioma cells; format: cell-based, human; conditions: 5 μM
Outline: as §3

U251MG cells [9] = assay: Immunofluorescence staining/confocal microscopy of mitosis; format: cell-based, human; conditions: 15 h treatment
Outline: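 U251MG cells on coverslips synchronised by double thymidine block (2 mM) and released for 9 h. Then given DMSO, 100 nM paclitaxel or 8 μM test compound for 15 h. Fixed in 4% paraformaldehyde, permeabilised with 0.1% digitonin and blocked in 0.2% BSA. Stained with anti-β-tubulin (1:350) and anti-MAP1B (1:300) for 1 h at room temperature, then fluorescent secondaries and DAPI; confocal imaging.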

U251MG cells [10] = assay: CyQuant cell proliferation assay; format: cell-based, human
Outline: as §1

U251MG cells [11] = assay: Apoptosis by PARP or caspase cleavage; format: cell-based, human; conditions: 24 or 48 h

Compound | pIC50 (SF295 cells) | pIC50 (MCF-7 cells) | pIC50 (MDA-MB-231 cells) | effect on pStat3 in treated tumor cells (pYStat3) | effect on Stat1:Stat1 activity, cell-free EMSA (Stat1:Stat1) | pIC50 (U373MG cells) | effect on Stat5:Stat5 activity, cell-free EMSA (Stat5:Stat5) | Stat3:Stat3/DNA-binding activity (complexation), cell-free EMSA (Stat3:Stat3) | effect on Stat3 DNA-binding activity in treated tumor cells (Stat3) | Michael acceptor reaction with cysteamine [1] | further results
C=C(C)C(=O)O[C@H]1C[C@@H](C)[C@]2(O)CC[C@](C)(/C=C3/OC(=O)C(COC(C)=O)=C31)O2 [Compound 7] | 4.74 to 5.13 | 5.02 to 5.32 | 5.04 to 5.28 | strongly inhibited | weak effects | 5.09 to 5.18 | weak effects | diminished | strongly inhibited |  | 
C=C(C)C(=O)O[C@H]1C[C@@H](C)[C@]2(OC)CC[C@](C)(/C=C3/OC(=O)C(COC(C)=O)=C31)O2 [Compound 9] |  |  |  | little impact |  |  |  | no effect; also recorded: only weakly inhibited |  | indicative of Michael acceptor reactions | 
C/C=C(\C)C(=O)O[C@H]1C[C@@H](C)[C@]2(OC)CC[C@](C)(/C=C3/OC(=O)C(COC(C)=O)=C31)O2 [Compound 10] | 4.74 to 5.13 | 5.02 to 5.32 | 5.04 to 5.28 | strongly inhibited | weak effects | 5.09 to 5.18 | weak effects | diminished | strongly inhibited | Michael acceptor reactions have occurred | effect on pS-Akt levels (pS-Akt): no effects; effect on PTP1B levels [2]: no effects; effect on Phospho-Stat3 in G22 cells (pStat3): moderate inhibition; inhibition at 5 µM (G22 cells [3]): 45 to 60%; effect on EGF-stimulated pStat1 levels (pStat1): no effect; inhibition at 5 µM (G10 cells): 45 to 60%; 3D spheroid growth (G22 cells [4]): modest; effects on NIH3T3 colony numbers (NIH3T3 cells): moderate or none; effect on pErk1/2MAPK levels (pErk1/2MAPK [5]): no effects; effect on EGF-stimulated pStat5 levels (pStat5): no effect; effect on EGF-stimulated pErk1/2MAPK levels (pErk1/2MAPK [6]): no effect; migration into the denuded area (U251MG cells [7]): slowed migration; inhibition at 5 µM (G12 cells): 25 to 35%; effect on SOCS3 levels [8]: no effects
CC(=O)OCC1=C2/C(=C\[C@@]3(C)CC[C@](O)(O3)[C@H](C)C[C@@H]2O)OC1=O [Compound 11] |  |  |  | weak effect | weak effects |  | weak effects | diminished | weak effect |  | chromatid structures and sister-chromatids segregation (mitosis) (U251MG cells [9]): minimal effect
C/C=C(/C)C(=O)O[C@H]1C[C@@H](C)[C@]2(O)CC[C@](C)(/C=C3/OC(=O)C(COC(C)=O)=C31)O2 [Compound 20] | 4.74 to 5.13 | 5.02 to 5.32 | 5.04 to 5.28 | strongly inhibited | weak effects | 5.09 to 5.18 | weak effects | diminished | strongly inhibited |  | effect on pS-Akt levels (pS-Akt): no effects; effect on PTP1B levels [2]: no effects; effect on EGF-stimulated pStat1 levels (pStat1): no effect; effect on pErk1/2MAPK levels (pErk1/2MAPK [5]): no effects; effect on EGF-stimulated pStat5 levels (pStat5): no effect; effect on EGF-stimulated pErk1/2MAPK levels (pErk1/2MAPK [6]): no effect; effect on SOCS3 levels [8]: no effects
CC(C)=CCC/C(C)=C/C(=O)OCC1=C2/C(=C\[C@@]3(C)CC[C@](O)(O3)[C@H](C)C[C@@H]2O)OC1=O [Compound 31] |  |  |  | suppressed | moderate effect |  |  | diminished | suppressed |  | activity against U251MG cell growth (U251MG cells [10]; 5 μM): retained or improved the inhibitory potency; pIC50 (U251MG cells [10]; Homo sapiens, U-251, 72 h, read-out: IC50 cell proliferation U251MG): 5.92 to 6.00; pIC50 (Stat3; Homo sapiens, U-251, read-out: IC50 Stat3 DNA-binding activity in treated cells): 5.60 to 6.30
C=C1C(=O)O[C@@H]2/C=C(\C)CC/C=C(\C)CC[C@@H]12 [costunolide, reference compound] |  |  |  |  |  |  |  |  |  | formation of diastereomeric Michael adduct mixtures | Stat3 activity in tumor cells, control compounds (pYStat3; Fig. S5E(ii)): did not inhibit; cell growth activity, control compounds (U251MG cells [10]; panel of cell lines, Fig. S5E(i)): poorly-active or non-specific in activity
CN[C@@H]1C[C@H]2O[C@@](C)([C@@H]1OC)n1c3ccccc3c3c4c(c5c6ccccc6n2c5c31)C(=O)NC4 [staurosporine] |  |  |  |  |  |  |  |  |  |  | apoptosis measured by PARP or caspase cleavage (U251MG cells [11]): induced apoptosis
